Published values of several laboratories.
Compare with care: the assays were run in different laboratories.
Target: Serine/threonine-protein kinase D1 (PRKD1, Homo sapiens, UniProt Q15139)

O=C(N[C@H]1CCCCC/C=C\C2C[C@@]2(C(=O)O)NC(=O)[C@@H]2C[C@@H](Oc3ccncc3)CN2C1=O)OC1CCCC1 (stereo partly shown)
remaining binding (binding, competition with immobilised ligand; 1 µM): 96%

CNc1cccc2cc(C(=O)Nc3ccc(C(=O)O)cc3)c(=O)[nH]c12
inhibition (enzyme activity, inhibitor; 10 µM): -3.9%

COc1cc2ncnc(Nc3ccc(F)c(Cl)c3)c2cc1OCCCN1CCOCC1
remaining signal (cell-free assay; 0.5 µM): 85.4%

O=c1nc(-c2ccccn2)sc2ccccc12
remaining binding (binding, competition with immobilised ligand; 1 µM): 100%

FC(F)c1nc2ccccc2n1-c1nc(N2CCOCC2)nc(N2CCOCC2)n1
remaining activity (enzyme activity, inhibitor; 10 µM): 96%

Cc1ccc(C(=O)Nc2ccc(CN3CCN(C)CC3)c(C(F)(F)F)c2)cc1C#Cc1cnc2cccnn12
remaining activity (enzyme activity, inhibitor; 23.5 nM): 91%

O=C1NC(=O)c2cc(Nc3ccc(F)cc3)c(Nc3ccc(F)cc3)cc21
remaining signal (cell-free assay; 0.5 µM): 92.2%

CNC(=O)c1cc(Oc2ccc(NC(=O)Nc3ccc(Cl)c(C(F)(F)F)c3)cc2)ccn1
inhibition (enzyme activity, inhibitor; 0.3 µM): 8%

CC(C)(C)C(=O)c1sc(NC2CCCCC2)nc1N
remaining activity (enzyme activity, inhibitor; 10 µM): 85%

Cc1cnc(NC2CCOCC2)nc1-n1cnc(C(=O)NC(CN)c2cc(F)cc(Cl)c2)c1 (stereo not shown)
remaining activity (enzyme activity, inhibitor, radiometric; 1 µM): 0%

Cc1ccc(C(=O)NCc2ccsc2)cc1C#Cc1cn(C(C)C)c2ncnc(N)c12
activity vs control (enzyme activity, inhibitor; 1 µM): 91%

Cc1cc(NC(=O)c2cccc3cc(-c4cccc5[nH]nc(N)c45)ccc23)ccc1F
activity vs control (enzyme activity, inhibitor; 0.1 µM): 76%

FC(F)(F)Oc1cccc(-c2cnc3ccc(-c4ccncc4)nn23)c1
activity vs control (enzyme activity, inhibitor, radiometric; 5 µM): 158%

Cc1nccc(COC(=O)N2C[C@@H]3[C@@H](CNC(=O)c4ccc5[nH]nnc5c4)[C@@H]3C2)n1
remaining binding (cell-free assay, competition with immobilised ligand; 1 µM): 100%

Cn1cnc(Br)c1C1=CN(c2ncnc3[nH]cnc23)CCS1
inhibition (enzyme activity, inhibitor, radiometric; 2 µM): 91.4%

Cn1c2ccccc2c2c3c(c4c5ccccc5n(CCC#N)c4c21)CNC3=O
remaining signal (cell-free assay; 0.5 µM): 17.3%

Cc1c(C(=O)O)cc(-c2ccc(C3CCNCC3)cc2)c2ccc(-c3ccc(C(F)(F)F)cc3)cc12
remaining binding (binding, competition with immobilised ligand; 1 µM): 100%

Nc1nc(NC2CCCCC2)sc1C(=O)c1ccccc1
remaining activity (enzyme activity, inhibitor; 10 µM): 35%

CCCCN(CCCC)C(=O)CN1C[C@H](c2cc(OC)c3c(c2)OCO3)[C@@H](C(=O)O)[C@@H]1CC(C)(C)CCC
remaining binding (cell-free assay, competition with immobilised ligand; 1 µM): 79.4%

COc1cc(Cl)c(C(=O)N[C@@H](CN[C@H]2CC[C@@H](N)CC2)Cc2ccc(C#N)cc2)cc1-c1ccc(CN[C@H](C)c2ccc(C)cc2)o1
remaining activity (enzyme activity, inhibitor; 1 µM): 99%

CCCCNc1ncc2c(-c3ccc(F)cc3)nn(C[C@H]3CC[C@H](N)CC3)c2n1
inhibition (target engagement in cells, inhibitor, chemoproteomics; 20 mM): 25%

Cn1cncc1C1=CN(c2ncnc3[nH]cnc23)CCS1
inhibition (enzyme activity, inhibitor, radiometric; 2 µM): 89.2%

Cn1c(=O)n(-c2ccc(C(C)(C)C#N)cc2)c2c3cc(-c4cnc5ccccc5c4)ccc3ncc21
remaining activity (enzyme activity, inhibitor; 10 µM): 107%

CC(=O)N1CCC(c2ccc(C(=O)NC3=NCCN3)cc2C(F)(F)F)CC1
remaining binding (cell-free assay, competition with immobilised ligand; 1 µM): 100%

O=C1Nc2ccc(Cl)cc2C1=Cc1cc(Cl)c(O)c(Cl)c1
remaining signal (cell-free assay; 0.5 µM): 91.5%

CC(C)(C)c1nc(-c2cccc(NS(=O)(=O)c3c(F)cccc3F)c2F)c(-c2ccnc(N)n2)s1
remaining activity (enzyme activity, inhibitor, radiometric; 1 µM): 33%

CN(c1ncccc1CNc1nc(Nc2ccc3c(c2)CC(=O)N3)ncc1C(F)(F)F)S(C)(=O)=O
inhibition (enzyme activity, inhibitor; 1 µM): 49%

O=C(Nc1cnn(-c2csc(C(=O)NC3COC3)c2)c1)Nc1c(F)cccc1Cl
remaining activity (enzyme activity, inhibitor; 5 µM): 90.7%

CS(=O)(=O)NCC[C@H](NC(=O)c1cncc2c1cnn2-c1ccc(F)cc1)c1ccnc(S(C)(=O)=O)c1
remaining binding (cell-free assay, competition with immobilised ligand; 1 µM): 92%

CCN(CC)c1ccc(C2=NNC(=O)CC2C)cc1[N+](=O)[O-] (stereo not shown)
remaining activity (enzyme activity, inhibitor; 10 µM): 14%

COc1cc2ncnc(Nc3ccc(Oc4ccccc4)cc3C)c2cc1OC
inhibition (enzyme activity, inhibitor; 1 µM): 8%

Cc1ccc(Nc2nccc(N(C)c3ccc4c(C)n(C)nc4c3)n2)cc1S(N)(=O)=O
inhibition (enzyme activity, inhibitor; 0.3 µM): 9%

CC(C)CC(=O)N1CCc2nc(-c3ccc(Br)cc3)nc(N(C)Cc3ccccc3)c2C1
remaining binding (cell-free assay, competition with immobilised ligand; 0.1 µM): 87%

Cc1ccc(NC(=O)c2ccc(C)c(C(F)(F)F)c2)cc1C#Cc1nn(C2CCC(O)CC2)c2ncnc(N)c12 (stereo not shown)
remaining signal (cell-free assay; 10 µM): 91%
